The values below come from ChEMBL document CHEMBL2146367, “Novel fluorescent ceramide derivatives for probing ceramidase substrate specificity” (Bioorg Med Chem, 2012).

Substrate in data set [1]: CCCCCCCCCCCCC/C=C/[C@@H](O)[C@H](CO)NC(=O)CCCCCCCCCCCOc1ccc2c(=O)cc3oc4cc(N(CC)CC)ccc4nc-3c2c1
The data set is described as follows: (§1) Activity of human recombinant acid ceramidase expressed in baculovirus infected Sf9 cells assessed per ug of protein after 150 mins by Lineweaver-Burk plot analysis. The method, boiled down: (§2)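 Recombinant human aCDase expressed in insect cells, at a fixed enzyme level, in 200 mM sodium acetate pH 4.5 with 200 mM NaCl and 0.1% Triton X-100. Substrate varied from 5 to 150 µM or 5 to 180 µM, added from DMSO stocks (DMSO <5% v/v), 37 °C for 150 min. Chloroform/methanol extraction, TLC, fluorescence imaging of cleaved and uncleaved spots. KM, Vmax and kcat taken from Lineweaver-Burk plots, mean ± SD of three independent experiments.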

Substrate in data set [2]: CCCCCCCCCCCCCCCC(=O)N[C@@H](CO)[C@H](O)/C=C/CCCCCCCCCNc1ccc([N+](=O)[O-])c2nonc12
The description is as §1. The method, boiled down: as §2

Substrate in data set [3]: CCCCCCCCCCCCC/C=C/[C@@H](O)[C@H](CO)NC(=O)CCCCCCCCCCCNc1ccc([N+](=O)[O-])c2nonc12
Described as §1. The essentials:
as §2

Substrate in data set [4]: CCCCCCCCCCCCCCCC(=O)N[C@@H](CO)[C@H](O)/C=C/CCCCCCCCCOc1ccc2c(=O)cc3oc4cc(N(CC)CC)ccc4nc-3c2c1
The data set is described as §1. The essentials: as §2

Substrate in data set [5]: CCCCCCCCCCCCC/C=C/[C@@H](O)[C@H](CO)NC(=O)CCCCCCCCCCCOc1ccc2c(=O)cc3oc4cc(N(CC)CC)ccc4nc-3c2c1
The data set is described as follows: (§3) Activity of human recombinant acid ceramidase expressed in baculovirus infected Sf9 cells after 150 mins by Lineweaver-Burk plot analysis. The essentials:
as §2

Substrate in data set [6]: CCCCCCCCCCCCCCCC(=O)N[C@@H](CO)[C@H](O)/C=C/CCCCCCCCCNc1ccc([N+](=O)[O-])c2nonc12
Described as §3. The essentials:
as §2

Substrate in data set [7]: CCCCCCCCCCCCC/C=C/[C@@H](O)[C@H](CO)NC(=O)CCCCCCCCCCCNc1ccc([N+](=O)[O-])c2nonc12
The data set is described as §3. The essentials:
as §2

Substrate in data set [8]: CCCCCCCCCCCCCCCC(=O)N[C@@H](CO)[C@H](O)/C=C/CCCCCCCCCOc1ccc2c(=O)cc3oc4cc(N(CC)CC)ccc4nc-3c2c1
Described as §3. The method, boiled down: as §2

Substrate in data set [9]: CCCCCCCCCCCCC/C=C/[C@@H](O)[C@H](CO)NC(=O)CCCCCCCCCCCNc1ccc([N+](=O)[O-])c2nonc12
The data set is described as follows: Activity of mouse neutral ceramidase after 30 mins by TLC-based fluorescence imaging.

Substrate in data set [10]: CCCCCCCCCCCCC/C=C/[C@@H](O)[C@H](CO)NC(=O)CCCCCCCCCCCOc1ccc2c(=O)cc3oc4cc(N(CC)CC)ccc4nc-3c2c1
Description: (§4) Activity of human recombinant neutral ceramidase assessed per ng of protein after 60 mins by Lineweaver-Burk plot analysis. The method, boiled down:
(§5)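 Human recombinant nCDase held at 20 ng/mL in 200 mM sodium acetate pH 7.0 with 200 mM NaCl and 0.1% Triton X-100. Substrate varied from 5 to 150 or 5 to 180 µM, DMSO <5%. Incubated 60 min at 37 °C, chloroform/methanol quench, TLC with fluorescence imaging. Kinetic constants from Lineweaver-Burk plots, mean ± SD of triplicate experiments.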

Substrate in data set [11]: CCCCCCCCCCCCCCCC(=O)N[C@@H](CO)[C@H](O)/C=C/CCCCCCCCCNc1ccc([N+](=O)[O-])c2nonc12
The description is as §4. The essentials: as §5

Substrate in data set [12]: CCCCCCCCCCCCC/C=C/[C@@H](O)[C@H](CO)NC(=O)CCCCCCCCCCCNc1ccc([N+](=O)[O-])c2nonc12
The data set is described as §4. The method, boiled down:
as §5

Substrate in data set [13]: CCCCCCCCCCCCCCCC(=O)N[C@@H](CO)[C@H](O)/C=C/CCCCCCCCCOc1ccc2c(=O)cc3oc4cc(N(CC)CC)ccc4nc-3c2c1
The data set is described as §4. The method, boiled down:
as §5

Substrate in data set [14]: CCCCCCCCCCCCC/C=C/[C@@H](O)[C@H](CO)NC(=O)CCCCCCCCCCCOc1ccc2c(=O)cc3oc4cc(N(CC)CC)ccc4nc-3c2c1
The data set is described as follows: (§6) Activity of human recombinant neutral ceramidase after 60 mins by Lineweaver-Burk plot analysis. The method, boiled down: as §5

Substrate in data set [15]: CCCCCCCCCCCCCCCC(=O)N[C@@H](CO)[C@H](O)/C=C/CCCCCCCCCNc1ccc([N+](=O)[O-])c2nonc12
Described as §6. The method, boiled down: as §5

Substrate in data set [16]: CCCCCCCCCCCCC/C=C/[C@@H](O)[C@H](CO)NC(=O)CCCCCCCCCCCNc1ccc([N+](=O)[O-])c2nonc12
The data set is described as §6. The essentials:
as §5

Substrate in data set [17]: CCCCCCCCCCCCCCCC(=O)N[C@@H](CO)[C@H](O)/C=C/CCCCCCCCCOc1ccc2c(=O)cc3oc4cc(N(CC)CC)ccc4nc-3c2c1
Described as §6. The method, boiled down: as §5

B1: Acid ceramidase (Homo sapiens), Q13510 (protein)
chain: MPGRSCVALVLLAAAVSCAVAQHAPPWTEDCRKSTYPPSGPTYRGAVPWYTINLDLPPYKRWHELMLDKAPVLKVIVNSLKNMINTFVPSGKIMQVVDEKLPGLLGNFPGPFEEEMKGIAAVTDIPLGEIISFNIFYELFTICTSIVAEDKKGHLIHGRNMDFGVFLGWNINNDTWVITEQLKPLTVNLDFQRNNKTVFKASSFAGYVGMLTGFKPGLFSLTLNERFSINGGYLGILEWILGKKDVMWIGFLTRTVLENSTSYEEAKNLLTKTKILAPAYFILGGNQSGEGCVITRDRKESLDVYELDAKQGRWYVVQTNYDRWKHPFFLDDRRTPAKMCLNRTSQENISFETMYDVLSTKPVLNKLTVYTTLIDVTKGQFETYLRDCPDPCIGW
For the protein B1, the specific activity in data set [1] came out at 0.143 pmol/min/µg; in data set [2], 0.244 pmol/min/µg; in data set [3] it was 0.0882 pmol/min/µg; in [4], 0.078 pmol/min/µg. Moreover, the Km in [5] amounted to 110 µM; in data set [6] it was 204 µM; in [7] it was 86.9 µM; in data set [8], 81.8 µM. The Vmax came to 7.2 pmol/min in data set [5], 12.2 pmol/min in data set [6], 4.4 pmol/min in data set [7] and 3.9 pmol/min in data set [8].

B2: Neutral ceramidase (Mus musculus), Q9JHE3 (protein)
chain: MAKRTFSTLEAFLIFLLVIMTVITVALLTLLFVTSGTIENHKDSGNHWFSTTLGSTTTQPPPITQTPNFPSFRNFSGYYIGVGRADCTGQVSDINLMGYGKNGQNARGLLTRLFSRAFILADPDGSNRMAFVSVELCMISQRLRLEVLKRLESKYGSLYRRDNVILSAIHTHSGPAGFFQYTLYILASEGFSNRTFQYIVSGIMKSIDIAHTNLKPGKIFINKGNVANVQINRSPSSYLLNPQSERARYSSNTDKEMLVLKLVDLNGEDLGLISWFAIHPVSMNNSNHFVNSDNMGYAAYLFEQEKNKGYLPGQGPFVAGFASSNLGDVSPNILGPHCVNTGESCDNDKSTCPNGGPSMCMASGPGQDMFESTHIIGRIIYQKAKELYASASQEVTGPVLAAHQWVNMTDVSVQLNATHTVKTCKPALGYSFAAGTIDGVSGLNITQGTTEGDPFWDTLRDQLLGKPSEEIVECQKPKPILLHSGELTIPHPWQPDIVDVQIVTVGSLAIAAIPGELTTMSGRRFREAIKKEFALYGMKDMTVVIAGLSNVYTHYITTYEEYQAQRYEAASTIYGPHTLSAYIQLFRDLAKAIATDTVANMSSGPEPPFFKNLIASLIPNIADRAPIGKHFGDVLQPAKPEYRVGEVVEVIFVGANPKNSAENQTHQTFLTVEKYEDSVADWQIMYNDASWETRFYWHKGILGLSNATIYWHIPDTAYPGIYRIRYFGHNRKQELLKPAVILAFEGISSPFEVVTT
With B2, in data set [9], the Km stood at 22.3 µM and the Vmax is 4.7 pmol/min.

B3: Neutral ceramidase (Homo sapiens), Q9NR71 (protein)
chain: MAKRTFSNLETFLIFLLVMMSAITVALLSLLFITSGTIENHKDLGGHFFSTTQSPPATQGSTAAQRSTATQHSTATQSSTATQTSPVPLTPESPLFQNFSGYHIGVGRADCTGQVADINLMGYGKSGQNAQGILTRLYSRAFIMAEPDGSNRTVFVSIDIGMVSQRLRLEVLNRLQSKYGSLYRRDNVILSGTHTHSGPAGYFQYTVFVIASEGFSNQTFQHMVTGILKSIDIAHTNMKPGKIFINKGNVDGVQINRSPYSYLQNPQSERARYSSNTDKEMIVLKMVDLNGDDLGLISWFAIHPVSMNNSNHLVNSDNVGYASYLLEQEKNKGYLPGQGPFVAAFASSNLGDVSPNILGPRCINTGESCDNANSTCPIGGPSMCIAKGPGQDMFDSTQIIGRAMYQRAKELYASASQEVTGPLASAHQWVDMTDVTVWLNSTHASKTCKPALGYSFAAGTIDGVGGLNFTQGKTEGDPFWDTIRDQILGKPSEEIKECHKPKPILLHTGELSKPHPWHPDIVDVQIITLGSLAITAIPGEFTTMSGRRLREAVQAEFASHGMQNMTVVISGLCNVYTHYITTYEEYQAQRYEAASTIYGPHTLSAYIQLFRNLAKAIATDTVANLSRGPEPPFFKQLIVPLIPSIVDRAPKGRTFGDVLQPAKPEYRVGEVAEVIFVGANPKNSVQNQTHQTFLTVEKYEATSTSWQIVCNDASWETRFYWHKGLLGLSNATVEWHIPDTAQPGIYRIRYFGHNRKQDILKPAVILSFEGTSPAFEVVTI
Consider B3, for which the specific activity stood at 0.5 pmol/min/ng in data set [10], 1.6 pmol/min/ng in data set [11], 3.1 pmol/min/ng in data set [12] and 0.26 pmol/min/ng in [13]. Also, the Km in data set [14] turned out to be 85.3 µM; in data set [15], 193 µM; in data set [16], 190 µM; in [17], 36.4 µM. Also, the Vmax is 10 pmol/min in data set [14], 31.8 pmol/min in data set [15], 62.4 pmol/min in [16] and 5.3 pmol/min in data set [17].
